{
  "source": "ChEMBL document CHEMBL5104204",
  "about": "“Synthesis and in vitro anticancer evaluation of novel flavonoid-based amide derivatives as regulators of the PI3K/AKT signal pathway for TNBC treatment” (RSC Med Chem, 2022)",
  "key": {"[1]": {"system": "MDA-MB-231", "test": "Inhibition of colony formation in human MDA-MB-231 cells assessed as decrease in size of colony forming cells at 0.44 to 3.52 uM incubated for 48 hrs by crystal violet staining based assay", "format": "functional, cell-based", "conditions": "dose 0.44-3.52 µM, DDE = dose-dependent effect", "method_in_brief": "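Colony formation, MDA-MB-231: 800 cells/well, three replicate wells per group, grown 5–7 days at 37 °C, 5% CO2 until 30–50-cell clusters formed. Drug then added for 24, 48 or 72 h. Washed with cold PBS, fixed in 4% paraformaldehyde 30 min, stained with 0.5% crystal violet, imaged, colonies counted; n = 3.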"}, "[2]": {"system": "MDA-MB-231", "test": "Induction of apoptosis in human MDA-MB-231 cells assessed as early apoptotic cells at 3.52 uM incubated for 48 hrs AnnexinV/ propidium iodide staining based flow cytometry (Rvb= 0.3%)", "format": "functional"}, "[3]": {"system": "MDA-MB-231", "test": "Induction of apoptosis in human MDA-MB-231 cells assessed as necrotic cells at 1.76 uM incubated for 48 hrs AnnexinV/ propidium iodide staining based flow cytometry (Rvb= 0.54%)", "format": "functional"}, "[4]": {"system": "MDA-MB-231", "test": "Induction of apoptosis in human MDA-MB-231 cells assessed as viable cells at 0.88 uM incubated for 48 hrs AnnexinV/ propidium iodide staining based flow cytometry (Rvb= 99.02%)", "format": "functional", "conditions": "read-out: Activity"}, "[5]": {"system": "MDA-MB-231", "test": "Induction of apoptosis in human MDA-MB-231 cells assessed as chromatin concentration and margination at 0.88 to 3.52 uM incubated for 48 hrs by Hoechst 33258 staining based fluorescence microscopic analysis", "format": "functional, cell-based", "conditions": "dose 0.88-3.52 µM, DDE = dose-dependent effect", "method_in_brief": "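MDA-MB-231 seeded at 2×10^5–3×10^5 per well and incubated overnight (37 °C, 5% CO2). Exposed to compound for 48 h. Fixed in methanol 30 min, then stained with Hoechst 33258 for 30 min at room temperature in the dark. Nuclear morphology scored by fluorescence microscopy; n = 3, mean ± SD.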"}, "[6]": {"system": "MDA-MB-231", "test": "Induction of apoptosis in human MDA-MB-231 cells assessed as late apoptotic cells at 3.52 uM incubated for 48 hrs AnnexinV/ propidium iodide staining based flow cytometry (Rvb= 0.40%)", "format": "functional"}, "[7]": {"system": "MDA-MB-231", "test": "Induction of apoptosis in human MDA-MB-231 cells assessed as early apoptotic cells at 2.2 uM incubated for 48 hrs AnnexinV/ propidium iodide staining based flow cytometry (Rvb= 0.3%)", "format": "functional"}, "[8]": {"system": "MDA-MB-231", "test": "Induction of apoptosis in human MDA-MB-231 cells assessed as late apoptotic cells at 2.2 uM incubated for 48 hrs AnnexinV/ propidium iodide staining based flow cytometry (Rvb= 0.40%)", "format": "functional"}, "[9]": {"system": "MDA-MB-231", "test": "Induction of apoptosis in human MDA-MB-231 cells assessed as upregulation of Bax expression at 1 to 10 uM incubated for 48 hrs by western blot analysis", "format": "functional, cell-based", "conditions": "dose 1-10 µM, DDE = dose-dependent effect"}, "[10]": {"system": "MDA-MB-231", "test": "Induction of apoptosis in human MDA-MB-231 cells assessed as upregulation of Caspase-3 expression at 1 to 10 uM incubated for 48 hrs by western blot analysis", "format": "functional, cell-based", "conditions": "dose 1-10 µM, DDE = dose-dependent effect"}, "[11]": {"system": "HCC1937", "test": "Antitumor activity against human HCC1937 cells assessed as inhibit cell proliferation incubated for 72 hrs by CCK-8 assay", "format": "functional, cell-based", "conditions": "HCC1937, 72 h", "method_in_brief": "(§1)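 CCK8 viability readout. Culture media: HCC1937, A549, HeLa and GTL-16 in RPMI 1640; MDA-MB-231, MCF-7 and HepG2 in high-glucose DMEM; all with 10% FBS and penicillin/streptomycin, 37 °C, 5% CO2. 4×10^3–6×10^3 cells/well, 24 h, then compounds in serum-free medium, 72 h at 37 °C. 10% CCK8, 2 h, OD 450/630 nm. Five wells per group; IC50 from inhibition rate; three independent experiments, mean ± SD.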"}, "[12]": {"system": "MDA-MB-231", "test": "Induction of cell cycle arrest in human MDA-MB-231 cells assessed as decrease in G2/M phase at 0.88 to 3.52 uM incubated for 48 hrs by flow cytometry", "format": "functional, cell-based", "conditions": "dose 0.88-3.52 µM, DDE = dose-dependent effect", "method_in_brief": "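Cell cycle of MDA-MB-231 after 48 h exposure: trypsinised and washed in PBS, about 1×10^6 cells/mL. Fixed overnight in pre-cooled 70% ethanol at 4 °C, then resuspended in PBS and filtered through 200-mesh nylon. Flow cytometry with 488 nm excitation gave G0/G1, S and G2/M percentages; n = 3, mean ± SD.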"}, "[13]": {"system": "MDA-MB-231", "test": "Inhibition of cell migration in human MDA-MB-231 cells at 0.88 uM incubated for 12 hrs by scratch wound healing assay", "format": "functional, cell-based"}, "[14]": {"system": "MDA-MB-231", "test": "Inhibition of cell invasion in human MDA-MB-231 cells assessed as decrease in number of cells crossing microporous membrane at 0.88 to 3.52 uM incubated for 48 hrs by crystal violet staining based transwell invasion assay", "format": "functional", "conditions": "dose 0.88-3.52 µM, DDE = dose-dependent effect", "method_in_brief": "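Transwell invasion, MDA-MB-231. Cells in serum-free medium in the upper chamber with compound; complete medium below. 48 h at 37 °C. Methanol fixation 2 h, non-invaded cells swabbed off, 0.5% crystal violet 30 min. Invaded cells photographed and counted; n = 3, mean ± SD.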"}, "[15]": {"system": "MDA-MB-231", "test": "Inhibition of PI3K/AKT signalling pathway in human MDA-MB-231 cells assessed as upregulation of PTEN expression at 1 to 10 uM incubated for 48 hrs by western blot analysis", "format": "cell-based", "conditions": "dose 1-10 µM, DDE = dose-dependent effect", "method_in_brief": "(§2)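 MDA-MB-231 treated at 1, 5 and 10 μM at 37 °C, then lysed in RIPA/PMSF for 30 min at 0 °C and cleared at 14 000 × g, 4 °C. Protein quantified by BCA; 40 μg resolved by SDS-PAGE and transferred to PVDF. Blocked in 5% skim milk, primary antibody overnight at 4 °C, secondary 2 h at room temperature, chemiluminescent imaging.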"}, "[16]": {"system": "HeLa", "test": "Antitumor activity against human HeLa cells assessed as inhibit cell proliferation incubated for 72 hrs by CCK-8 assay", "format": "functional, cell-based", "method_in_brief": "as §1"}, "[17]": {"system": "MDA-MB-231", "test": "Induction of apoptosis in human MDA-MB-231 cells assessed as early apoptotic cells at 7.04 uM incubated for 48 hrs AnnexinV/ propidium iodide staining based flow cytometry (Rvb= 0.3%)", "format": "functional"}, "[18]": {"system": "MDA-MB-231", "test": "Induction of apoptosis in human MDA-MB-231 cells assessed as necrotic cells at 0.88 uM incubated for 48 hrs AnnexinV/ propidium iodide staining based flow cytometry (Rvb= 0.54%)", "format": "functional"}, "[19]": {"system": "MDA-MB-231", "test": "Inhibition of PI3K/AKT signalling pathway in human MDA-MB-231 cells assessed as decrease in phosphorylated AKT level at 1 to 10 uM incubated for 48 hrs by western blot analysis", "format": "cell-based", "conditions": "dose 1-10 µM, DDE = dose-dependent effect", "method_in_brief": "as §2"}, "[20]": {"system": "MDA-MB-231", "test": "Induction of apoptosis in human MDA-MB-231 cells assessed as late apoptotic cells at 7.04 uM incubated for 48 hrs AnnexinV/ propidium iodide staining based flow cytometry (Rvb= 0.40%)", "format": "functional"}, "[21]": {"system": "MDA-MB-231", "test": "Induction of apoptosis in human MDA-MB-231 cells assessed as viable cells at 3.52 uM incubated for 48 hrs AnnexinV/ propidium iodide staining based flow cytometry (Rvb= 99.02%)", "format": "functional", "conditions": "read-out: Activity"}, "[22]": {"system": "MDA-MB-231", "test": "Induction of apoptosis in human MDA-MB-231 cells assessed as early apoptotic cells at 0.88 uM incubated for 48 hrs AnnexinV/ propidium iodide staining based flow cytometry (Rvb= 0.3%)", "format": "functional"}, "[23]": {"system": "MDA-MB-231", "test": "Induction of apoptosis in human MDA-MB-231 cells assessed as early apoptotic cells at 1.76 uM incubated for 48 hrs AnnexinV/ propidium iodide staining based flow cytometry (Rvb= 0.3%)", "format": "functional"}},
  "note": "Activity calls are given as the source filed them. The rule behind the calls is not given here.",
  "data": [
    {"smiles": "O=C(Nc1cccc(-c2oc3cc(-c4ccc(F)cc4)ccc3c(=O)c2O)c1)c1ccc(Cl)nc1", "values": [
      {"measurement": "inhibition", "setting": "[1]", "result": "Dde"},
      {"measurement": "Activity", "setting": "[2]", "result": 15.04, "unit": "%"},
      {"measurement": "Activity", "setting": "[3]", "result": 0.86, "unit": "%"},
      {"measurement": "viability at 0.88 µM", "setting": "[4]", "result": 74.3, "unit": "%"},
      {"measurement": "Activity", "setting": "[5]", "result": "Dde"},
      {"measurement": "Activity", "setting": "[6]", "result": 14.4, "unit": "%"},
      {"measurement": "Activity", "setting": "[7]", "result": 7.49, "unit": "%"},
      {"measurement": "Activity", "setting": "[8]", "result": 61.14, "unit": "%"},
      {"measurement": "Activity", "setting": "[9]", "result": "Dde"},
      {"measurement": "Activity", "setting": "[10]", "result": "Dde"},
      {"measurement": "IC50", "setting": "[11]", "result": 7.55, "unit": "µM"},
      {"measurement": "Activity", "setting": "[12]", "result": "Dde"},
      {"measurement": "inhibition", "setting": "[13]", "result": "Active"},
      {"measurement": "inhibition", "setting": "[14]", "result": "Dde"},
      {"measurement": "inhibition", "setting": "[15]", "result": "Dde"},
      {"measurement": "IC50", "setting": "[16]", "result": 4.08, "unit": "µM"},
      {"measurement": "Activity", "setting": "[17]", "result": 23.85, "unit": "%"},
      {"measurement": "Activity", "setting": "[18]", "result": 0.63, "unit": "%"},
      {"measurement": "inhibition", "setting": "[19]", "result": "Dde"},
      {"measurement": "Activity", "setting": "[20]", "result": 68.54, "unit": "%"},
      {"measurement": "viability at 3.52 µM", "setting": "[21]", "result": 12, "unit": "%"},
      {"measurement": "Activity", "setting": "[22]", "result": 1.48, "unit": "%"},
      {"measurement": "Activity", "setting": "[23]", "result": 3.88, "unit": "%"}
    ]}
  ]
}
